Measurements taken from publication PMC13487472 (Blood, 2026).

Tested on: ALL-SIL
Test: CTG assay in ALL-SIL
Type: cell-based
Conditions: ABL-fusion-positive cell line, 72 hrs
How it was run: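 After 72 h, an equal volume of CellTiter-Glo was added and luminescence read as an ATP-based proxy for cell number. Signals were normalised to DMSO controls; triplicates; LC50 fitted with a 4-parameter dose-response model.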

Cc1nc(Nc2ncc(C(=O)Nc3c(C)cccc3Cl)s2)cc(N2CCN(CCO)CC2)n1 [dasatinib]
Cytotoxicity in ALL-SIL: highly sensitive
